Results gathered from unrelated publications.
Protocols differ between the studies behind these lines.
Target: Dual specificity tyrosine-phosphorylation-regulated kinase 2 (DYRK2, Homo sapiens, UniProt Q92630)
Effect on: enzyme activity
Mode: inhibitor
Residues used in one study (Q92630 1-601): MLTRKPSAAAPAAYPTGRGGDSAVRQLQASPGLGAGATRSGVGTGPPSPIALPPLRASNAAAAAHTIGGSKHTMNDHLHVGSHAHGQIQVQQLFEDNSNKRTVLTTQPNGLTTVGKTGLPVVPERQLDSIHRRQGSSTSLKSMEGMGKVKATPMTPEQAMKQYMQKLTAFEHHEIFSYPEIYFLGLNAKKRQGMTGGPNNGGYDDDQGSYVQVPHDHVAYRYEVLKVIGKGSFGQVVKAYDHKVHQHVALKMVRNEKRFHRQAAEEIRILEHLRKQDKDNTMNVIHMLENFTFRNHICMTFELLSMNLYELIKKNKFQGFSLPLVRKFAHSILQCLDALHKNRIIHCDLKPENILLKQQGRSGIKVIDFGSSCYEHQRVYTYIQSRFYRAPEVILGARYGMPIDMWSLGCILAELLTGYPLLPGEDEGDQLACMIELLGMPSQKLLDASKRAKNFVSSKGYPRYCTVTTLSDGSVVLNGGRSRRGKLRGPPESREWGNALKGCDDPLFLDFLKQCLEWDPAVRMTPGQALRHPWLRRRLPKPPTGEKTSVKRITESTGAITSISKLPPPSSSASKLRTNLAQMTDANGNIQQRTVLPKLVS

| Compound | assay | setting | remaining activity |
| --- | --- | --- | --- |
| O=C(O)c1ccc2c(c1)nc(Nc1ccc3ccccc3c1)c1ccncc12 | radiometric | 1 µM | 18% |
| COc1cc(Cl)c(C(=O)N[C@@H](CN[C@H]2CC[C@@H](N)CC2)Cc2ccc(C#N)cc2)cc1-c1ccc(CN[C@H](C)c2ccc(C)cc2)o1 | – | 1 µM | 98% |
| O=C(O)c1ccc2c(c1)nc(Nc1ccccc1)c1ccncc12 | radiometric | 1 µM | 45% |
| O=C(Nc1cnn(-c2csc(C(=O)NC3COC3)c2)c1)Nc1ccccc1Cl | – | 5 µM | 88.2% |
| Oc1cccc(-c2nc(N3CCOCC3)c3oc4ncccc4c3n2)c1 | – | 10 µM | 83% |
| Cc1ccc(C(=O)Nc2ccc(CN3CCN(C)CC3)c(C(F)(F)F)c2)cc1C#Cc1cnc2cccnn12 | – | 23.5 nM | 80% |
| O=C(O)c1ccc2c(c1)nc(Nc1ccc(Cl)cc1)c1ccncc12 | radiometric | 1 µM | 11% |
| Cc1sc(C(=O)NC2COC2)cc1-n1cc(NC(=O)Nc2c(F)cccc2Cl)cn1 | – | 10 µM | 96.3% |
| COc1cc(Nc2cnc(C#N)c(O[C@H](C)CN(C)C)n2)ncc1-c1cnn(C)c1 | radiometric | 1 µM | 100% |
| CCCOc1ccc(OC)c(F)c1C(=O)c1ccc(C(=O)N[C@@H]2CNC[C@H]2NC(=O)c2ccc3[nH]ncc3c2)cc1 | – | 10 µM | 92% |
| Nc1nc(Nc2ccccc2)sc1C(=O)c1c(F)cccc1F | – | 10 µM | 79% |
| Cc1cnc(NC2CCOCC2)nc1-n1cnc(C(=O)NC(CN)c2cc(F)cc(Cl)c2)c1 (stereo not shown) | radiometric | 1 µM | 30% |
| Cn1c(=O)n(-c2ccc(C(C)(C)C#N)cc2)c2c3cc(-c4cnc5ccccc5c4)ccc3ncc21 | – | 10 µM | 79% |
